Screening results as filed in PubChem BioAssay.
esBAF inh – inhibitors of esBAF chromatin remodeling in mouse ES cells | reporter increase, % at 12.5 µM | 350,000 tested, 2% active | Bmi1-luciferase knock-in reporter, 24 h; 100% = twice the neutral-well signal | AID 602393; in the data active means activation above about 40%;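 further: a rise in the Bmi1 reporter signal indicates esBAF inhibition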
SMARCA2 activ – increases SMARCA2 function in MMTV reporter cells; AID 652017; activation, % at 9.1 µM; 370,000 tested, 1% active; MG213 cells, MMTV-luciferase reporter, dexamethasone, overnight; in the data active means activation above about 7.8%
ARFGAP1 inhibitor – inhibitors of rat ARFGAP1. Arfgap1-stimulated ARF1 GTP hydrolysis, GDP FP detection. 360,000 tested, 0.26% active. inhibition, % at 16.5 µM;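 active means inhibition above a per-plate limit, mean inhibition of low control wells plus 3 SD, cut at about 25% in these data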
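System: truncated rat Arfgap1 GAP domain / Benchmarks: high control wells lacking Arfgap1, low control full reaction with DMSO / Times: compound-enzyme preincubation 20 min, reaction 120 min, detection 60 min, 25 °C / Repeats: one replicate per compound / Also added: human ARF1(Δ1-17)-GTP substrate / Measured by: Tracer-displacement fluorescence polarization with EDTA stop, 620/688 nm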
ASAP1 inh – blocks human ASAP1-stimulated Arf1 GTP hydrolysis. GDP FP detection. inhibition, % at 16.5 µM. Q9ULH1. 360,000 tested, 0.19% active; in the data active means inhibition above about 25%
Target sequence (Q9ULH1 325-724 limits assumed): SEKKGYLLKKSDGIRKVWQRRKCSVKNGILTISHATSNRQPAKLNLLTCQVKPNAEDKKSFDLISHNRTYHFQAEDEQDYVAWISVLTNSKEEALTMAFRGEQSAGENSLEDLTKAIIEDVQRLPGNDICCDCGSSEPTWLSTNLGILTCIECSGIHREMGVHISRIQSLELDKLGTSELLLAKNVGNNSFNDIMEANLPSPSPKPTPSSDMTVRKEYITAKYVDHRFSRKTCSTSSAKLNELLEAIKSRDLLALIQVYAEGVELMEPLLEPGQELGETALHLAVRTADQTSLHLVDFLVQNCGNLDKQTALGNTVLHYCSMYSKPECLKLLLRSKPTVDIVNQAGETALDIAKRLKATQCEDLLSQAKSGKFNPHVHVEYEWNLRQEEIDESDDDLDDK
SMARCA2 conf – SMARCA2 activation, confirmation screen. shares compounds with SMARCA2 activ. MG213 cells, MMTV-luciferase with dexamethasone, luminescence, overnight; MG213 cells expressing E1A, Rb sequestered; DMSO wells 0%, reference activator 100%. activation, % at 9.1 µM. 3,500 tested, 30% active. AID 652260;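 active means activation above its plate's cutoff, the mean activation of tested wells plus 3 SD, cut at about 7.9% in these data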
VP16 Luc act – GAL4-VP16 reporter activation counter-screen. shares compounds with SMARCA2 activ. 3,500 tested, 41% active. HEK293 GAL4-VP16 pG5luc reporter, luciferase luminescence; scaled: DMSO wells 0%, SAHA wells 100%. activation, % at 9.1 µM. AID 686939;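 active means activation above the solvent-only control well mean plus 3 SD, averaged across control plates, cut at about 5.2% in these data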
Hits are given with their value; . = inactive; ? = inconclusive; / = not tested or not shown. Most compounds without a hit are left out; they make up all but 2.6% or so of the library.

SMILES	esBAF inh	SMARCA2 activ	ARFGAP1 inhibitor	ASAP1 inh	SMARCA2 conf	VP16 Luc act
CC1(C(=O)OCC(=O)NCc2ccc(Cl)cc2)CC1(Cl)Cl (stereo not drawn)	.	8.6	.	.	.	.
O=C(Oc1ccccc1C(=O)N1CCOCC1)c1ccccc1	.	8.0	.	.	.	.
Cc1cccc(Nc2nc(-c3ccncc3)cs2)c1	/	.	.	.	/	/
CCOC(=O)C1=C(C)NC(=O)C(C#N)C1c1ccncc1 (stereo not drawn)	.	9.8	.	.	.	.
CC(C)Cc1nnc(NC(=O)C23CC4CC(CC(C4)C2)C3)s1	.	.	.	.	/	/
CCOc1ccc2nc(SCC(=O)c3ccc(Cl)s3)sc2c1	/	.	.	.	/	/
CC(=O)c1ccc(OCc2cc(C(=O)NC(C)c3cnn(C)c3)no2)cc1 (stereo not drawn)	.	.	.	.	/	/
C[C@@H]1CN([C@@H](C)CO)C(=O)c2cccc(NS(=O)(=O)c3cccs3)c2O[C@@H]1CN(C)S(=O)(=O)c1ccc(Cl)cc1	.	/	/	/	/	/
CCn1c(C)csc1=NC(=O)c1ccccc1O	?	12.1	.	.	.	8.0
CCCN1[C@H](C(=O)N(C)C)[C@@H](CO)[C@@H]2Cn3c(ccc(-c4cccc(F)c4)c3=O)[C@@H]21	.	/	/	/	/	/
O=C(NC(C(=O)O)c1ccccc1)c1ccccc1 (stereo not drawn)	.	.	.	.	/	/
O=C(NC(=S)Nc1ccccc1)c1ccc(Br)o1	45.0	9.3	.	.	12.6	6.2
Cc1noc(C)c1S(=O)(=O)N(C)C[C@H]1OCCCC[C@@H](C)Oc2ccc(NC(=O)CCCCCC(=O)Nc3ccccc3N)cc2C(=O)N([C@@H](C)CO)C[C@@H]1C	.	/	/	/	/	/
CN1C(=O)c2cc(NC(=O)c3ccc4c(c3)OCO4)ccc2OC[C@H]2O[C@H](CC(=O)O)CC[C@H]21	.	/	/	/	/	/
CCOc1ccc(N2C(=O)CC(SCCN)C2=O)cc1 (stereo not drawn)	.	14.3	.	.	7.8	9.6
O=c1cc(-c2ccc3c(c2)OCO3)oc2ccccc12	.	18	.	.	.	7.3
CC(C)NC(=O)N(C)C[C@H]1OCc2ccccc2-c2c(n(C)c3ccccc23)C(=O)N([C@@H](C)CO)C[C@H]1C	.	/	/	/	/	/
Cc1cc(C(=O)Nc2cnc3ccccc3c2)ccc1[N+](=O)[O-]	/	9.3	.	.	.	8.5
N#Cc1cc2c(nc1SCC(=O)N1CCCCC1)CCCC2	.	.	.	.	/	/
CCc1nc2ccc(C(=O)N(C)Cc3ccccc3)cn2c1N(C)Cc1ccc(OC)cc1	.	9.9	.	.	.	.
CS(=O)(=O)c1ccc(C(=O)OCC(=O)NCc2cccs2)cc1[N+](=O)[O-]	.	11.9	.	.	.	.
C[C@H](CO)N1C[C@H](C)[C@@H](CN(C)C(=O)c2ccncc2)Oc2cc(C#CC3(O)CCCC3)ccc2S1(=O)=O	.	/	/	/	/	/
Fc1ccccc1CSc1ncn[nH]1	.	9.0	.	.	.	.
O=C(Oc1ccccc1C(=O)N1CCOCC1)c1cccc(Br)c1	.	.	.	.	/	/
COc1cccc2nc3c(C(=O)NCCN(C)C)cccc3cc12	/	10	.	.	42	.
SMILES	esBAF inh	SMARCA2 activ	ARFGAP1 inhibitor	ASAP1 inh	SMARCA2 conf	VP16 Luc act
Cc1ccc(C2OCC3(CO2)COC(c2ccc(C)cc2)OC3)cc1 (stereo not drawn)	/	.	.	.	/	/
S=C(c1ccc(-c2ccc(Br)cc2)o1)N1CCCCC1	48	8.1	.	.	16	8.3
Cc1cccc(N=NC(=S)NNc2cccc(C)c2)c1	52.2	8.7	.	.	.	9.1
Cc1ccc2nc(SCC(=O)c3ccc(O)cc3O)[nH]c2c1	62.2	8.6	.	.	.	10.4
O=C(c1ccc(Cl)c(S(=O)(=O)N2CCCC2)c1)N1CCCCC1	/	.	.	.	/	/
O=C(C[C@@H]1CC[C@H]2[C@@H](COC[C@H](O)CN2C(=O)Nc2ccc3c(c2)OCO3)O1)N1CCN(c2ccccc2)CC1	.	/	/	/	/	/
CCOC(=O)N/C(N)=N/c1nc2ccccc2s1	56.6	9.9	.	.	8.4	13.5
COc1cccc(N2CCN(c3nc(-c4ccccc4C)cc(=O)[nH]3)CC2)c1	.	13.3	.	.	36.0	.
CC(=O)Nc1cccc(-c2cccc3nccn23)c1	.	10.8	.	.	8.9	7.7
COc1ccc2c(c1)CC/C(=C/c1ccco1)C2=O	/	20	.	.	.	12
